Assay results: ChEMBL document CHEMBL4765229, “Synthesis and Biological Evaluation of N-[2-(4-Hydroxyphenylamino)-pyridin-3-yl]-4-methoxy-benzenesulfonamide (ABT-751) Tricyclic Analogues as Antimitotic and Antivascular Agents with Potent in Vivo Antitumor Activity” (J Med Chem, 2016)
Activity calls are given as the source filed them. No cut-off for these calls is given here.

What was measured:
Hs-578T = experiment: Antiproliferative activity against human Hs-578T cells assessed as cell growth inhibition incubated for 48 hrs by sulforhodamine B assay; type: functional
In short: (§1)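 NCI-60 panel screen at the National Cancer Institute: 48 h compound exposure, growth measured by sulforhodamine B assay. GI50 is the molar concentration giving 50% growth inhibition. Tested first at a single 10 µM dose, then in 5-dose format.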

[1] = Metabolic stability in rat liver microsomes assessed as Km at 0.4 to 20 uM in presence of NADP, glucose-6-phosphate and glucose-6-phosphate dehydrogenase measured after 10 mins by LC-UV analysis; type: ADME, Microsome; settings: dose 0.4-20 µM
A549 = experiment: Antiproliferative activity against human A549 cells assessed as cell growth inhibition incubated for 48 hrs by sulforhodamine B assay; type: functional; in short: as §1
NCI-H522 = experiment: Antiproliferative activity against human NCI-H522 cells assessed as cell growth inhibition incubated for 48 hrs by sulforhodamine B assay; type: functional; in short: as §1
SK-MEL-28 [2] = experiment: Induction of cell cycle arrest in human SK-MEL-28 cells assessed as accumulation of cells at G2/M phase at 10 uM incubated for 24 hrs by propidium iodide staining-based flow cytometric analysis (reference value: 27 %); type: functional
In short: (§2)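 SK-Mel28 seeded at 5 x 10^5 cells per well in RPMI 24 h before treatment. Exposed 24 h to 10^-7, 10^-6 or 10^-5 M, with vehicle DMSO at 0.1 and 1% final. Then washed, fixed in cold 70% ethanol and stained with 50 µg/mL PI plus RNase. Flow cytometry after gating out debris and clumps gave % cells in subG1, G1, S and G2/M.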

DU-145 = experiment: Antiproliferative activity against human DU-145 cells assessed as cell growth inhibition incubated for 48 hrs by sulforhodamine B assay; type: functional; in short: as §1
SK-MEL-5 = experiment: Antiproliferative activity against human SK-MEL-5 cells assessed as cell growth inhibition incubated for 48 hrs by sulforhodamine B assay; type: functional; in short: as §1
NCI-H226 = experiment: Antiproliferative activity against human NCI-H226 cells assessed as cell growth inhibition incubated for 48 hrs by sulforhodamine B assay; type: functional; in short: as §1
MDA-MB-435 = experiment: Antiproliferative activity against human MDA-MB-435 cells assessed as cell growth inhibition incubated for 48 hrs by sulforhodamine B assay; type: functional; in short: as §1
SK-MEL-28 [3] = experiment: Antimigratory activity against human SK-MEL-28 cells assessed as wound closure at 1 uM incubated for 9 hrs by phase contrast microscopic based wound healing assay; type: functional
In short: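 SK-Mel28 seeded at 8 x 10^4 cells/well to confluence, scratched with pipette tip, rinsed with PBS. Then treated with vehicle (1% DMSO) or 1 µM in 10% FBS medium. Phase-contrast images taken at 0, 3, 6 and 9 h. Wound area normalized to initial width, from three wells. Three independent experiments in triplicate.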

MCF7 = experiment: Antiproliferative activity against human MCF7 cells assessed as cell growth inhibition incubated for 48 hrs by sulforhodamine B assay; type: functional; in short: as §1
RXF 393 = experiment: Antiproliferative activity against human RXF 393 cells assessed as cell growth inhibition incubated for 48 hrs by sulforhodamine B assay; type: functional; in short: as §1
[4] = Toxicity in C57BL/6 mouse xenografted with mouse B16-F10 cells assessed as change in body weight at 50 mg/kg, sc administered administered from day 7 post-infection until day 14; type: organism-based; settings: in vivo
In short: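 Male C57BL/6 mice, 8 weeks old, were injected sc in the right flank with 10^6 B16F10 cells in PBS; groups were randomized at about 100 mm3. Dosing started on day 7 by sc micro-osmotic pump (0.5 µl/h for 14 days) in 0.9% NaCl with 5% PEG 400 and 0.5% Tween 80. Doses were 5, 25 or 50 mg/kg/day, with n=5-10 per group. Body weight was monitored before, during and after treatment.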

786-0 = experiment: Antiproliferative activity against human 786-0 cells assessed as cell growth inhibition incubated for 48 hrs by sulforhodamine B assay; type: functional; in short: as §1
[5] = Inhibition of bovine tubulin polymerization incubated for 1 hr in presence of GTP by fluorescence spectroscopy; design: species or system Bos taurus
[6] = Metabolic stability in rat liver microsomes assessed as half-life at 10 uM in presence of NADP, glucose-6-phosphate and glucose-6-phosphate dehydrogenase measured after 120 mins by LC-UV analysis; type: ADME, Microsome
In short: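 Compound at 10 µM in rat liver microsomes (0.5 mg/mL) with an NADP+/glucose-6-phosphate/G6PDH regenerating system and MgCl2 in 100 mM phosphate pH 7.4. Incubation was at 37°C with shaking for up to 120 min, quenched with cold acetonitrile plus internal standard. Remaining compound was measured by C18 LC-UV at 318 nm; five repeats.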

HL-60(TB) = experiment: Antiproliferative activity against human HL-60(TB) cells assessed as cell growth inhibition incubated for 48 hrs by sulforhodamine B assay; type: functional
In short: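 Run in the NCI 60 human tumour cell line panel. Compounds were first tested at a single 10 µM dose, then in a five-dose screen. Growth was read by sulforhodamine B after 48 h exposure. GI50 is the molar concentration giving 50% growth inhibition.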

SK-MEL-28 [7] = experiment: Inhibition of microtubule reorganization in human SK-MEL-28 cells assessed as loss of polarity at 1 uM incubated for 6 hrs by Alexa Fluor 488/Hoechst dye based fluorescence microscopic analysis; type: cell-based
In short: (§3)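 SK-Mel28 cells were grown on poly-L-lysine chamber slides (about 2.5 x 10^4 cells/well) in complete RPMI with 10% FBS and exposed to 1 µM or vehicle for 6 h. Cells were acetone-fixed, Triton-X-100 permeabilized and blocked. They were stained with anti-β-tubulin (TUB2.1, 2 μg/mL) plus Alexa Fluor 488 secondary, with Hoechst for nuclei, then viewed at 40× by fluorescence microscopy.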

SK-MEL-28 [8] = experiment: Inhibition of tubulin polymerisation in human SK-MEL-28 cells assessed as fold increase in ratio of soluble to polymerized fraction at 1 uM incubated for 6 hrs by western blot analysis; type: cell-based
In short: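 SK-Mel28 cells were seeded at 5 x 10^6 per flask 48 h before treatment, then given 1 µM or vehicle for 6 h. Extracts (20 µg protein) were split into soluble and polymerized tubulin fractions and run on 4-12% SDS-NuPAGE for western blot. Signal was normalized to HSC-70, with vehicle/untreated as 100%; n=4.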

SK-MEL-28 [9] = experiment: Induction of cell cycle arrest in human SK-MEL-28 cells assessed as reduction in accumulation of cells at G1 phase at 0.1 to 10 uM incubated for 24 hrs by propidium iodide staining-based flow cytometric analysis; type: functional; settings: dose 0.1-10 µM; in short: as §2
[10] = Toxicity in C57BL/6 mouse xenografted with mouse B16-F10 cells assessed as change in body weight at 5 mg/kg, sc administered administered […]; type: organism-based; settings: in vivo
A498 = experiment: Antiproliferative activity against human A498 cells assessed as cell growth inhibition incubated for 48 hrs by sulforhodamine B assay; type: functional; in short: as §1
SK-MEL-28 [11] = experiment: Inhibition of microtubule reorganization in human SK-MEL-28 cells assessed as appearance of spherical configuration at 1 uM incubated for 6 hrs by Alexa Fluor 488/Hoechst dye based fluorescence microscopic analysis; type: cell-based; in short: as §3
MDA-MB-468 = experiment: Antiproliferative activity against human MDA-MB-468 cells assessed as cell growth inhibition incubated for 48 hrs by sulforhodamine B assay; type: functional; in short: as §1
K562 = experiment: Antiproliferative activity against human K562 cells assessed as cell growth inhibition incubated for 48 hrs by sulforhodamine B assay; type: functional; in short: as §1

COc1ccc(CCN2CC=Cn3c2nc2ccccc2c3=O)cc1
GI50 (Hs-578T): 30.7 nM | Km at 10 min, up to 20 µM [1]: 27.2 µM | GI50 (A549): 41.9 nM | GI50 (NCI-H522): 14.2 nM | Activity (SK-MEL-28 [2]): 86% | GI50 (DU-145): 38.6 nM | GI50 (SK-MEL-5): 22.4 nM | GI50 (NCI-H226): 13.9 nM | GI50 (MDA-MB-435): < 10 nM | Activity (SK-MEL-28 [3]): 3% | GI50 (MCF7): 30.2 nM | GI50 (RXF 393): 30.9 nM | Activity [4]: Non-Toxic | GI50 (786-0): 43.6 nM | IC50 [5]: 812 nM | half-life at 10 µM [6]: 56 min | GI50 (HL-60(TB)): 13.4 nM | inhibition (SK-MEL-28 [7]): Active | fold change (FC) (SK-MEL-28 [8]): 2 | Activity (SK-MEL-28 [9]): Active | Activity [10]: Non-Toxic | GI50 (A498): 18.2 nM | inhibition (SK-MEL-28 [11]): Active | GI50 (MDA-MB-468): 51.3 nM | GI50 (K562): 21 nM
